Source: ChEMBL document CHEMBL4000240, “Escape from adamantane: Scaffold optimization of novel P2X7 antagonists featuring complex polycycles” (Bioorg Med Chem Lett, 2017)

Assays:
P2X purinoceptor 7 = molecular target: T1, P2X purinoceptor 7 (Homo sapiens, UniProt Q99572); assay: Antagonist activity at human P2X7 receptor expressed in HEK293 cells assessed as inhibition of BzATP-induced ethidium bromide uptake after 2 hrs by fluorescence assay; assay type: cell-based
T1 sequence (Q99572 whole entry): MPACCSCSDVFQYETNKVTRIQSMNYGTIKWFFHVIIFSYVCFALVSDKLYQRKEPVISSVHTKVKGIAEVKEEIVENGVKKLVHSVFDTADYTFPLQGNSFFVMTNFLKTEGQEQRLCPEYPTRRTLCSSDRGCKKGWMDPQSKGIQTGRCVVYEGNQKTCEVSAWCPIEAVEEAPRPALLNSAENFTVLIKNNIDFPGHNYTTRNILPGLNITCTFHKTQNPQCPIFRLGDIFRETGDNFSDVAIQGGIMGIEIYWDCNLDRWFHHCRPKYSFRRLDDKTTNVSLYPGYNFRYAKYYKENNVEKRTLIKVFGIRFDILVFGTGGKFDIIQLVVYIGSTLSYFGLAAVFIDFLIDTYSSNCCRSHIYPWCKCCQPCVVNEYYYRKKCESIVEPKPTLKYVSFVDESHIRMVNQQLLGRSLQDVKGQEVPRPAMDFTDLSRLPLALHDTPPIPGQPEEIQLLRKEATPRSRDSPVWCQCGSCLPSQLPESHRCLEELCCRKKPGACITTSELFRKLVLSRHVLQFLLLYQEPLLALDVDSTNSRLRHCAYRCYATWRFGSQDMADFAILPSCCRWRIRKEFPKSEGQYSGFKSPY
How it was run: (§1)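 HEK293 cells stably carrying hP2X7 (pcDNA3.1 plasmid, Lipofectamine transfection) grown in DMEM/10% FBS, 2 mM glutamine, antibiotics, 37 °C, 5% CO2. Cells at 2.5 x 10^6/mL in pH 7.4 HEPES buffer with sucrose or NaCl, given compound plus BzATP, 2 h at 37 °C. Ethidium read at ex 530/em 590 nm as % of BzATP-only uptake. IC50 by nonlinear regression, 3-6 experiments.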

[1] = molecular target: T2, P2X purinoceptor 7 (Homo sapiens) (UniProt Q99572); assay: Antagonist activity at human P2X7 receptor expressed in HEK293 cells assessed as inhibition of BzATP-induced ethidium bromide uptake at 10 uM after 2 hrs by fluorescence assay relative to control; assay type: cell-based; how it was run: as §1
T2 sequence (whole entry): T1 sequence (Q99572 whole entry)

IC50 (P2X purinoceptor 7) | inhibition [1] | Structure (SMILES)
1560 nM | – | O=C(NNc1ccc(C(F)(F)F)cc1Cl)C12C3C=CC4C3C3C(C=CC31)C42
– | < 20% | O=C1C2C3C=CC(C4CC34)C2C(=O)N1Nc1ccccc1Cl (configuration not stated)
96 nM | – | O=C(NNc1ccccc1Cl)C12C3C=CC4C3C3C(C=CC31)C42
– | < 20% | O=C(NNc1ccc(C(F)(F)F)cc1)C12C3C=CC4C3C3C(C=CC31)C42
366 nM | – | O=C(NNc1ccccc1C(F)(F)F)C12C3CCC4C3C3C(CCC31)C42
933 nM | – | O=C(NNc1ccccc1Cl)C12C3CCC4C3C3C(CCC31)C42
132 nM | – | O=C(NNc1ccccc1C(F)(F)F)C12C3C=CC4C3C3C(C=CC31)C42

Second part, the compound before the results:

Structure (SMILES) | IC50 (P2X purinoceptor 7) | inhibition [1]
O=C1C2C3C=CC(C4CC34)C2C(=O)N1Nc1ccccc1 (configuration not stated) | – | < 20%
O=C(NNc1ccc(C(F)(F)F)cc1)C12C3CCC4C3C3C(CCC31)C42 | – | < 20%
CN([C@@H](Cc1ccc(OS(=O)(=O)c2cccc3cnccc23)cc1)C(=O)N1CCN(c2ccccc2)CC1)S(=O)(=O)c1cccc2cnccc12 | 96 nM | –
CC12CC3CC1(C)CC3(C(=O)NNc1ccccc1Cl)C2 | 18 nM | –
O=C1C2C3C=CC(C4CC34)C2C(=O)N1Nc1ccccc1F (configuration not stated) | – | < 20%
